This note sets out measurements from ChEMBL document CHEMBL1121795, “Esters of isoguvacine as potential prodrugs” (J Med Chem, 1981).

Structures are written as SMILES.

A short description of series [1]: Half-life was measured in 10% human serum at 10 mM concentration. In kind it is ADME. In outline:
(§1)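 Medium was 45 mL 0.5 M KCl, 0.5 mL phosphate buffer and 5.0 mL human serum (protein 69–78 mg/mL, BSA standard), N2-purged 2 h with pH held at 7.2–7.6 using 0.1 N HCl. Ester (0.05 or 0.5 mmol) was added; a pH-stat held 7.35 with 0.1 or 0.5 N NaOH at 37 °C. Half-life was calculated from base consumed.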

Series [2] in a line: Half-life was measured in 0.5 M KCl at 10 mM concentration. In kind it is ADME. The following applies: 0.5 M KCl solution. In outline: (§2)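 Chemical stability was measured with 0.5 mmol ester in 50 mL 0.5 M KCl plus 0.5 mL pH 7.00 phosphate buffer (10 mM), at pH 7.35 and 37 °C. pH-stat titration with 0.5 N NaOH recorded base consumption against time for the 2 acid equivalents released. Pseudo-first-order half-life, mean of at least two runs.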

Series [3] in a line: Half-life was measured in 10% human serum at 1 mM concentration. It counts as ADME. The essentials:
as §1

The species named for series [4] is Mus musculus. The series can be described thus: Compound was tested for anticonvulsant activity by measuring its effect on convulsions induced by electroshock in mice. In kind it is functional. The essentials:
(§3)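 Mice, at least five per group at each time point, received the ester ip; convulsions were induced 0.5, 1, 2, 3, 4, 5, 6, 17 and 24 h later. Value is the minimum effective anticonvulsant dose (mg/kg), with the time between dosing and onset of activity.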

The species entered for series [5] is Mus musculus. Description: Compound was tested for anticonvulsant activity by measuring its effect on convulsions induced by bicuculline in mice. It counts as functional. The essentials:
as §3

The species entered for series [6] is Mus musculus. Description: Compound was tested for anticonvulsant activity by measuring its effect on convulsions induced by isoniazide in mice. In kind it is functional. The essentials: as §3
The nature of series [7]: Half-life was measured in 10% human serum at 10 mM of ester. It counts as ADME. The essentials:
as §1

Series [8] is described as follows: Half-life was measured in 10% human serum at 1 mM dose. In kind it is ADME. In outline: as §1
Series [9] in a line: Half-life was measured in 0.5 M KCl at 10 mM dose. It counts as ADME. The note with it: 0.5 M KCl solution. In outline:
as §2

Series [10] is described as follows: Half-life was measured in 10% human serum at 10 mM dose. In kind it is ADME. The essentials: as §1

Broadly, the half-life is the time needed for the level to fall by half in the phase considered. High values mean slow decline, low ones rapid decline. On to `CCCC(=O)OCOC(=O)C1=CCNCC1.O=C(O)/C=C/C(=O)O`, for which the figures for the half-life at 10000 µM in series [1] and in [2] were 0.25 h and 11.7 h, respectively. For the same molecule, the half-life at 1000 µM in series [3] was 0.06 h.

In the case of `CCCCC(=O)OCOC(=O)C1=CCNCC1.O=C(O)/C=C/C(=O)O`, the figures for the half-life at 10000 µM in [1] and in series [2] were 0.28 h and 12 h, respectively. Also, in series [3], the half-life at 1000 µM is 0.03 h.

Consider `O=C(O)/C=C/C(=O)O.O=C(OCOC(=O)c1ccccc1)C1=CCNCC1`, for which the half-life at 10000 µM in series [1] was 0.4 h; in series [2], 9.3 h. Further, the Anticonvulsant dose is greater than 80 mg/kg in [4], greater than 80 mg/kg in series [5] and greater than 160 mg/kg in series [6]. Further, the half-life at 1000 µM in series [3] was 0.07 h.

For `O=C(O)/C=C/C(=O)O.O=C(OCOC(=O)C1CCCCC1)C1=CCNCC1`, the half-life at 10000 µM is 0.14 h in [1] and 10 h in series [2]. The half-life at 1000 µM in series [3] is 0.03 h.

Take `CC(C)(C)C(=O)OCOC(=O)C1=CCNCC1.O=C(O)/C=C/C(=O)O`: the half-life at 10000 µM in [1] is 14.9 h; in series [2], 17.1 h. In addition, the Anticonvulsant dose in series [4] was 10 mg/kg; in series [5], 20 mg/kg; in series [6], greater than 160 mg/kg. Besides, in series [3], the half-life at 1000 µM was 4.6 h.

For `CC(=O)OCOC(=O)C1=CCNCC1.O=C(O)/C=C/C(=O)O`, the half-life at 10000 µM in series [1] is 1.2 h; in series [2] it was 10.9 h. Besides, the Anticonvulsant dose in series [4] was 5 mg/kg; in [5], greater than 80 mg/kg; in series [6] it was 40 mg/kg. The molecule further had a half-life at 1000 µM in series [3] of 0.6 h.

On to `Br.CCCCOC(=O)C1=CCNCC1`, for which the Anticonvulsant dose in series [4] is 40 mg/kg; in [5], 40 mg/kg; in series [6], greater than 160 mg/kg. This molecule showed a half-life at 10000 µM in series [7] of 600 h.

In [7], `Br.CCOC(=O)COC(=O)C1=CCNCC1` had a half-life at 10000 µM of 300 h.

`COC(=O)C1=CCNCC1.Cl`: in series [7], the half-life at 10000 µM is 430 h.

In the case of `CC(C)C(=O)OCOC(=O)C1=CCNCC1.O=C(O)/C=C/C(=O)O`, the half-life at 10000 µM in [1] was 0.73 h; in series [2], 10.8 h. This molecule gave a half-life at 1000 µM in series [3] of 0.13 h.

`CC(C)CC(=O)OCOC(=O)C1=CCNCC1.O=C(O)/C=C/C(=O)O`: the half-life at 10000 µM is 3.5 h in [1] and 13.3 h in [2]. This molecule had a half-life at 1000 µM in [3] of 0.72 h.

On to `CCC(CC)C(=O)OCOC(=O)C1=CCNCC1.O=C(O)/C=C/C(=O)O`, for which the half-life at 10000 µM was 7.9 h in series [1] and 15.7 h in series [2]. In [3], this molecule gave a half-life at 1000 µM of 2.3 h.

For the molecule `CCCCCC(=O)OCOC(=O)C1=CCNCC1.O=C(O)/C=C/C(=O)O`, the half-life at 10000 µM in [1] was 0.32 h; in [2], 13 h. This molecule had a half-life at 1000 µM in series [3] of 0.06 h.

In the case of `CCC(=O)OCOC(=O)C1=CCNCC1.O=C(O)/C=C/C(=O)O`, the Anticonvulsant dose was greater than 80 mg/kg in [4], greater than 80 mg/kg in series [5] and 40 mg/kg in [6]. The molecule further gave a half-life at 1000 µM in series [8] of 0.17 h. Besides, the half-life at 10000 µM is 11.1 h in series [9] and 0.54 h in series [10].

Take `Cl.O=C(O)C1=CCNCC1` [ISOGUVACINE HYDROCHLORIDE]: the results for the Anticonvulsant dose in series [4], in series [5] and in series [6] were greater than 80 mg/kg, greater than 80 mg/kg and greater than 160 mg/kg, respectively.
